Assay results from different studies.
Each line is one published result; the experiments were not run side by side.
PLCD1: 1-phosphatidylinositol 4,5-bisphosphate phosphodiesterase delta-1 (PLCD1, Homo sapiens, UniProt P51178)
CSNK1D: Casein kinase I isoform delta (CSNK1D, Homo sapiens, UniProt P48730)
FLT3: Receptor-type tyrosine-protein kinase FLT3 (FLT3, Homo sapiens, UniProt P36888)
HTR2B: 5-hydroxytryptamine receptor 2B (HTR2B, Homo sapiens, UniProt P41595)
FLT3 F691L: Receptor-type tyrosine-protein kinase FLT3 (FLT3, Homo sapiens, UniProt P36888, F691L)
FLT3 ITD: Receptor-type tyrosine-protein kinase FLT3 (FLT3, Homo sapiens, UniProt P36888, ITD)

CCOc1ccc(C(=O)CC(SCc2ccc(Br)cc2)C(=O)O)cc1 (centres unmarked) — Ki (PLCD1; ligand displacement, FP): > 1000 µM
Brc1cnc2nccnc2c1 — Kd (CSNK1D; binding, SPR): > 50 µM
Cc1n[nH]c2ccc3nc(-c4ccc(C(=O)NCCN(C)C)cc4)c4c(c3c12)CCCCC4 — IC50 (FLT3; enzyme activity, inhibitor): 0.099 µM
CCOc1ccc(C(=O)CC(SCc2ccc(Cl)cc2)C(=O)O)cc1OCC (centres unmarked) — Ki (PLCD1; ligand displacement, FP): > 1000 µM
c1ccc(-c2nnc(NCc3ccccn3)o2)cc1 — Kd (CSNK1D; binding, SPR): > 50 µM
COc1cc2c3c(c1OC)-c1c(OC)ccc(O)c1CC3N(C)CC2 (centres unmarked) — Ki (HTR2B; ligand displacement, radioligand): 1.42 µM
CN(C)CCNC(=O)c1ccc(-c2nc3ccc4[nH]ncc4c3c3c2CCCCC3)c(F)c1 — IC50 (FLT3; enzyme activity, inhibitor): 0.053 µM
CN(C)C(=O)c1cc2cnc(Nc3ccc(C(=O)NCCCCCCOc4cccc5c4C(=O)N(C4CCC(=O)NC4=O)C5=O)cc3)nc2n1C1CCCC1 (centres unmarked) — Kd (Aurora kinase C (AURKC, Homo sapiens, UniProt Q9UQB9); binding, competition with immobilised ligand): < 0.2 µM
Cc1n[nH]c2ccc3nc(-c4ccc(C(=O)NCCN(C)C)cc4F)c4c(c3c12)CCCC4 — IC50 (FLT3 F691L; enzyme activity, inhibitor): 0.072 µM
COc1ccc(C(=O)CC(SCc2ccc(Cl)cc2)C(=O)O)cc1 (centres unmarked) — Ki (PLCD1; ligand displacement, FP): > 1000 µM
c1cc(CN2CCCNCCNCCCNCC2)ccc1CN1CCCNCCNCCCNCC1 — Kd (CSNK1D; binding, SPR): > 50 µM
CSCC[C@H](NC(C)=O)C(=O)N[C@@H](CC(=O)O)C(=O)N[C@@H](Cc1ccccc1)C(N)=O — EC50 (Gastrin/cholecystokinin type B receptor (CCKBR, Homo sapiens, UniProt P32239); β-arrestin recruitment, agonist): 18.7 µM
CN(C)CCN(C)C(=O)c1ccc(-c2nc3ccc4[nH]ncc4c3c3c2CCCCC3)cn1 — IC50 (FLT3 ITD; enzyme activity, inhibitor): > 1 µM
CCOc1ccc(C(=O)CC(SCc2ccccc2)C(=O)O)cc1 (centres unmarked) — Ki (PLCD1; ligand displacement, FP): > 1000 µM
CNC(=O)c1ccc(OC)c(Br)c1 — Kd (CSNK1D; binding, SPR): > 50 µM
CN(C)CCN(C)C(=O)c1ccc(-c2nc3ccc4[nH]ncc4c3c3c2CCCCC3)cc1 — IC50 (FLT3 ITD; enzyme activity, inhibitor): > 1 µM
COc1cc2c3c(c1OC)-c1c(OC)ccc(Br)c1CC3N(C)CC2 (centres unmarked) — Ki (5-hydroxytryptamine receptor 2C (HTR2C, Homo sapiens, UniProt P28335); cell-free assay, radioligand): 2.2 µM
c1ccc(CNCc2ccc(CN3CCCNCCNCCCNCC3)cc2)nc1 — Kd (CSNK1D; binding, SPR): > 50 µM
O=C(NCC1CC1)c1ccc(-c2nc3ccc4[nH]ncc4c3c3c2CCCC3)cc1 — IC50 (FLT3 ITD; enzyme activity, inhibitor): > 1 µM
CNc1cncc(Cl)n1 — Kd (CSNK1D; binding, SPR): > 50 µM
CN(C)CCNC(=O)c1ccc(-c2nc3ccc4[nH]ncc4c3c3c2CCCC3)cc1 — IC50 (FLT3 F691L; enzyme activity, inhibitor): 0.157 µM
CCOc1cccc(C(=O)CC(SCc2cccc(Br)c2)C(=O)O)c1 (centres unmarked) — Ki (PLCD1; ligand displacement, FP): 605 µM
COc1cc2c3c(c1OC)-c1c(OC)ccc(N4CCOCC4)c1CC3N(C)CC2 (centres unmarked) — Ki (HTR2B; ligand displacement, radioligand): 0.773 µM
CCOc1ccc(-c2cc(C(=O)O)c(-c3ccc(Cl)cc3)o2)cc1 — Ki (PLCD1; ligand displacement, FP): > 100 µM
O=C(NCCN1CCCCC1)c1ccc(-c2nc3ccc4[nH]ncc4c3c3c2CCCC3)cc1 — IC50 (FLT3 ITD; enzyme activity, inhibitor): 0.741 µM
Oc1ccc(C2CNCCN2)cc1 (centres unmarked) — Kd (CSNK1D; binding, SPR): > 50 µM
C#CCOc1cccc(C(=O)CC(SCc2cccc(Br)c2)C(=O)O)c1 (centres unmarked) — Ki (PLCD1; ligand displacement, FP): 710 µM
O=c1[nH]c(N2CCCC2)nc2ccccc12 — Kd (CSNK1D; binding, SPR): 43.8 µM
CCOc1ccc(C(=O)CC(SCc2ccc(F)cc2)C(=O)O)cc1 (centres unmarked) — Ki (PLCD1; ligand displacement, FP): > 1000 µM
